Where a name gives a salt, the structure may show the parent alone. Read-outs that look alike come from different tables or passages of the source.
How the values were obtained:
[1] = test system: NB TICs; assay: Sphere-formation secondary assay, NB TICs; type: cell-based, human; settings: for Fold difference in potency (EC50, sphere formation) NB TICs vs SKPs: text and legends
[2] = test system: NB67 cells
[3] = test system: NB12 xenograft tumours; assay: NB12 xenograft tumours in NOD/SCID mice; type: in vivo; settings: 14 days
[4] = test system: NB67 cells; assay: Secondary assay on NB67 TICs; settings: same patient as NB12, 2 years later
[5] = test system: SKPs; assay: Sphere-formation secondary assay, SKPs; type: cell-based, human; settings: up to doses of 1 µM
[6] = test system: SMS-KCNR cells; assay: Sphere-formation secondary assay, SMS-KCNR; type: cell-based, human; settings: up to doses of 1 µM
[7] = test system: NB88R2 xenograft tumours; assay: NB88R2 xenograft tumours in NOD/SCID mice; type: in vivo; settings: NB88 tumours; 3 mg/kg IP daily, 14 days
[8] = test system: NB12 xenograft tumours; assay: Sphere formation of cells re-isolated from treated NB12 xenograft tumours; type: in vivo, NOD/SCID mice; settings: dissociated tumours, methylcellulose, 10 days; 3 mg/kg IP daily
[9] = test system: SK-N-AS cells; assay: alamarBlue dose-response assay; type: cell-based, human; settings: serial dilutions, alamarBlue day 6, read day 7
[10] = test system: SH-SY5Y cells; assay: alamarBlue dose-response assay; type: cell-based, human; settings: serial dilutions, alamarBlue day 6, read day 7
[11] = test system: NB12 TICs; assay: Cell viability by trypan blue exclusion; type: cell-based, human; settings: 50 nM rapamycin
[12] = test system: p70S6K and S6RP phosphorylation; assay: Immunoblot of mTOR target proteins; type: cell-based, human; settings: 50 nM, 1 h
[13] = test system: NB TICs; assay: Apoptosis: nuclear morphology, sub-2n DNA content, cleaved PARP; type: cell-based, human; settings: 50 nM rapamycin
Method in brief: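 NB12 cells (40,000) on lysine/laminin-coated chamber slides, treated in duplicate 24 h after plating, then fixed with 4% paraformaldehyde and 0.5 µg/ml Hoechst 33342; nuclei counted in 15 random fields. For DNA content and blots, 200,000 NB TICs per 25 cm2 flask were treated 48 h post-plating. Cells were ethanol-fixed, RNaseA/propidium iodide 1 h 37 °C, flow cytometry. NP-40 lysates were immunoblotted for cleaved PARP.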

## COc1ccc2c(c[n+](C)c3c4cc5c(cc4ccc23)OCO5)c1OC [Chelerythrine chloride]
[1]; sphere formation, NB TICs vs SKPs
  Selective cytotoxicity for NB TICs (PKC inhibitors): selectively cytotoxic

## COc1cc2c(c(OC)c1OC)-c1ccc(OC)c(=O)cc1[C@@H](NC(C)=O)CC2 [Colchicine]
[2]
  Cytotoxicity to NB67 cells: not cytotoxic

## CO[C@H]1C=C[C@@]23c4cc5c(cc4CN(C[C@@H]2O)[C@H]3C1)OCO5 [Crinamine]
[1]
  Fold difference in potency (EC50, sphere formation) NB TICs vs SKPs: > 50 fold

## C=C1C(=O)O[C@H]2[C@H]1CC/C(C)=C/CC[C@@]1(C)O[C@@H]21 [Parthenolide]
[1]
  Fold difference in potency (EC50, sphere formation) NB TICs vs SKPs: 3-50 fold

## COc1cc([C@@H]2c3cc4c(cc3[C@H](O)[C@H]3COC(=O)[C@H]23)OCO4)cc(OC)c1OC [Podophyllotoxin]
[2]
  Cytotoxicity to NB67 cells: not cytotoxic

## CCN(CC)CCCC(C)Nc1c2ccc(Cl)cc2nc2ccc(OC)cc12 (stereo not drawn) [Quinacrine dihydrochloride]
[1]
  Fold difference in potency (EC50, sphere formation) NB TICs vs SKPs: 3-50 fold

## COc1cc([C@@H]2c3cc4c(cc3[C@@H](O[C@@H]3O[C@@H]5CO[C@@H](c6cccs6)O[C@H]5[C@H](O)[C@H]3O)[C@H]3COC(=O)[C@H]23)OCO4)cc(OC)c1O [Teniposide]
[1]
  Fold difference in potency (EC50, sphere formation) NB TICs vs SKPs: > 10 fold

## CC[C@]1(O)C[C@@H]2CN(CCc3c([nH]c4ccccc34)[C@@](C(=O)OC)(c3cc4c(cc3OC)N(C)[C@H]3[C@@](O)(C(=O)OC)[C@H](OC(C)=O)[C@]5(CC)C=CCN6CC[C@]43[C@@H]65)C2)C1 [Vinblastine sulfate]
[1]
  Fold difference in potency (EC50, sphere formation) NB TICs vs SKPs: > 10 fold
[3]; 0.25 mg/kg IP daily
  Reduction of tumour weight relative to vehicle-treated controls: 43.4%
[4]
  Cytotoxicity to NB67 cells: not cytotoxic

## CC[C@]1(O)C[C@H]2CN(CCc3c([nH]c4ccccc34)[C@@](C(=O)OC)(c3cc4c(cc3OC)N(C=O)[C@H]3[C@@](O)(C(=O)OC)[C@H](OC(C)=O)[C@]5(CC)C=CCN6CC[C@]43[C@@H]65)C2)C1 [Vincristine sulfate]
[4]
  Cytotoxicity to NB67 cells: not cytotoxic

## CO[C@H]1C[C@@H]2CC[C@@H](C)[C@@](O)(O2)C(=O)C(=O)N2CCCC[C@H]2C(=O)O[C@H]([C@H](C)C[C@@H]2CC[C@@H](O)[C@H](OC)C2)CC(=O)[C@H](C)/C=C(\C)[C@@H](O)[C@@H](OC)C(=O)[C@H](C)C[C@H](C)/C=C/C=C/C=C/1C [rapamycin]
[5]
  Effect on sphere formation of SKPs: little effect
[6]
  Effect on sphere formation of SMS-KCNR cells: little effect
[3]; 3 mg/kg IP daily
  Reduction of tumour weight relative to vehicle-treated controls: 82.6%
[7]
  Reduction of tumour weight relative to vehicle-treated controls: 74.0%
[8]
  Reduction of sphere-forming ability in treated tumours: 7.75 fold
[9]
  Sensitivity of SK-N-AS cells, alamarBlue assay: not effective
[10]
  Sensitivity of SH-SY5Y cells, alamarBlue assay: not effective
[11]
  Time to decrease of cell viability (trypan blue exclusion): 24 h
[12]
  Phosphorylation of p70S6K and S6RP: rapidly inhibited
[13]
  Apoptosis in NB12 and NB122R cells: induced features of apoptosis

Reference: article PMC3377336 (EMBO Molecular Medicine, 2010)
